Assay outcomes (PubChem BioAssay)
Dynein cargo inh – dynein cargo transport inhibition | 3617.4 mouse cells, GR-EGFP nuclear translocation imaging; test concentration mostly 20 µM; stimulated with dexamethasone, 1 µM; stronger effect = lower value | z-score, hits read low | hit rate 0.47% among 220,000 | AID 1381;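 active means plate z-score of nuclear minus cytoplasmic receptor signal below a set negative limit, without overly bright fluorescence or cell loss, cut at about -3.5 in these data, passing the limit was not always enough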;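 further: z-score of nuclear minus cytoplasmic ring GR-EGFP intensity difference per well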
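Also added – dexamethasone, 1.0 µM final · Buffer or medium – tet-free, stripped-serum medium · Schedule – induction 48 h, compound 1 h, agonist 30 min · Detection – formaldehyde fixation, Hoechst nuclear stain, 10x automated fluorescence imaging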
Lmaj promast – reduces viability of Leishmania major promastigotes. resazurin fluorescence viability. inhibition, % at 10 µM. hit rate 9% among 200,000. AID 1063; in the data active means inhibition above about 50%;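 further: promastigotes grown with compound for 44 hours at 28 °C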
HSV replic up – HSV replication enhancement; AID 1956; HSV replication augmentation in cells, fold increase; hit rate 0.005% among 220,000; maximum fold increase; in the data active means maximum fold increase above about 1.5; tested in PC3 cells
MT stabilizer – stabilizes microtubules in HeLa cells; HeLa tubulin immunostaining HCS, 24 h; share of cells brighter than vehicle mean+2SD; % tubulin-high responders, % at 10 µM; hit rate 0.83% among 200,000;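 active means plate Z-score above 3 for both tubulin-high and condensed-nucleus cell shares, with cell loss under 80%, at 10 µM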;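 further: anti alpha tubulin signal scored within the nucleus-defined area of each cell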
bCat nuc transl – alters nuclear translocation of beta-catenin in HeLa cells; immunofluorescence imaging; nuclear translocation activity, % at 5 µM; hit rate 0.3% among 190,000;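 active means nuclear translocation activity above 50% at 5 µM, with a well cell count of 50 or more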;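 further: per-cell ratio of nuclear to cytoplasmic median beta-catenin stain intensity; plate controls were DMSO negative control for no effect and GSK-3 inhibitor IX positive control for full effect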
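Test system: HeLa cells, endogenous beta-catenin; Compound: single 5 µM dose plus 0.02–20 µM confirmation series; Times: compound exposure 24 h at 37°C; Signal: fluorescence imaging of beta-catenin antibody stain plus DAPI; Read-out: % activation, nuclear-to-cytoplasmic median beta-catenin signal ratio per cell.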
The depositor's hits bear a star; i = inactive; / = no result given. In the library only some 8.9% were active in any assay of this set; here they are far more common.

SMILES | Dynein cargo inh | Lmaj promast | HSV replic up | MT stabilizer | bCat nuc transl
CCC(=O)Nc1c(-c2cccs2)c(=O)c2ccccc2n1C | -0.491 | 0.1 | i | 8.9 | -5.6
CCCC(=O)N1CCN(Cc2ccc3c(c2)OCO3)CC1 | -0.246 | -9.2 | i | 3.8 | -4.2
COc1ccc(-c2nnnn2-c2ccccc2OC)cc1 | -0.378 | 4.3 | i | 19.9* | 1.6
CSc1ccccc1C(=O)Nc1nc2ccccc2c(=O)[nH]1 | -0.754 | 12.5 | i | 2.5 | 0.8
CCOC(=O)N1CCN(C(=O)CSc2ccc3nnc(-c4cccnc4)n3n2)CC1 | -0.112 | 4.3 | i | 2.3 | -0.4
Cc1c(C(=O)OCc2ccccc2)[nH]c2c1C(=O)CC(c1ccco1)C2 (centres undefined) | -1.78 | -0.2 | i | 6.8 | 119.8*
Cc1cccc(-n2cnc(C(=O)NNC(=S)Nc3ccc(Cl)cc3)c2)n1 | 1.73 | 100.0* | i | 2.8 | -1.3
CCn1c(C(=O)N2CCCC(C(=O)NCCCc3ccccc3)C2)cc2sccc21 (centres undefined) | -0.13 | 99.0* | i | 3.4 | -3.6
CCN1C(=O)/C(=C/N2CCc3ccccc3C2)SC1=S | 0.199 | / | i | / | 1.7
CC(=O)N(Cc1ccc(Br)cc1)c1cccc(C)c1C | -0.326 | 0.0 | i | 16.1 | 51.8*
COc1ccccc1-c1cc(C(=O)N/N=C\c2cnn(C)c2C)c2ccccc2n1 | -0.411 | 28.7 | i | 2.0 | 0.4
CCOC(=O)c1c(C)nc2ccc(Cl)cc2c1-c1ccccc1 | -0.0401 | 50.8* | i | 2.7 | -1.6
N#Cc1ccccc1Oc1ccccc1C=O | 1.04 | 57.0* | i | 3.1 | -5.2
Cc1ccc(C)c(N(CC(=O)N/N=C/c2ccc(-c3ccc([N+](=O)[O-])cc3)o2)S(=O)(=O)c2ccccc2)c1 | 0.563 | 48.9 | i | 2.3 | 1.7
CN1C(=S)SC(N(O)C(=O)Nc2cccc3ccccc23)C1(C)C (centres undefined) | 2.07 | 5.7 | i | 2.1 | -0.1
CC1=CC(C)(C)Nc2ccc(OC(=O)C(C)N3C(=O)c4ccccc4C3=O)cc21 (centres undefined) | 0.672 | 100.6* | i | 3.3 | 1.2
CC1Cc2ccccc2N1C(=O)CSc1nnnn1C (centres undefined) | -1.32 | -5.6 | i | 2.3 | /
Cn1cccc1C(=O)OCC(=O)Nc1ccc2c(c1)OCO2 | 0.0248 | 1.7 | i | 4.3 | -0.6
Cc1ccc(S(=O)(=O)Nc2ccnc3ccccc23)cc1 | -0.126 | -0.9 | i | 1.5 | -3.3
Cc1cc2cc3c(cc2nc1SCC(=O)Nc1nc(C)c(C)s1)OCO3 | -0.675 | 83.2* | i | 4.8 | 1.5
COC(=O)c1c(-c2ccccc2)csc1NC1=NS(=O)(=O)c2ccccc21 | 0.334 | 89.3* | i | 2.7 | /
CN1CCN(C(=O)c2cnn3c(C(F)(F)F)cc(-c4cccs4)nc23)CC1 | -0.628 | 1.1 | i | 2.6 | -1.9
CC(C)(C)c1ccc(O)c(/C=N\O)c1 | 0.872 | 5.6 | i | 1.4 | -3.3
COc1ccc(NS(=O)(=O)c2cc(NC(=O)c3cnc(C)cn3)ccc2N2CCCC2)cc1 | -0.817 | 95.3* | i | 1.4 | /
CCc1nc(SCc2ccc(F)cc2)n[nH]1 | 2.1 | -1.8 | i | 6.7 | 0.1
SMILES | Dynein cargo inh | Lmaj promast | HSV replic up | MT stabilizer | bCat nuc transl
CC1=C(C(=O)OCC2CCCO2)C(c2ccc(C)o2)C2=C(CC(c3ccc(N(C)C)cc3)CC2=O)N1 (centres undefined) | -0.201 | 84.7* | i | 2.2 | 0.6
CCOC(=O)c1c(C)c(C(=O)Nc2cc(OC)ccc2OC)c(C)n1CC | -0.159 | 14.8 | i | 24.8* | 3.3
CCN(CC)CCn1c(O)c(N=O)c2ccccc21 | 0.393 | 0.7 | i | 4.3 | -1.9
Cc1cccc(C)c1NCc1nnc(SCC(=O)Nc2nc(-c3ccccc3)cs2)n1-c1ccccc1 | -0.454 | -5.5 | i | 3.8 | 1.8
COCc1cc(/C=N\NC(=O)c2ccc(Cl)cc2)ccc1OC | -0.0597 | 39.5 | i | 1.7 | 0.7
Cn1c(=O)c2c(nc(N/N=C/c3ccc(OC(=O)c4ccco4)cc3)n2Cc2ccccc2)n(C)c1=O | 2 | 61.3* | i | 3.4 | -1.6
COc1ccc(CCN(C(=O)C(F)(F)F)C(C(=O)NC2CCCCC2)c2ccc(C)s2)cc1 (centres undefined) | -0.0693 | 67.6* | i | 3.6 | -2.5
CC(=O)c1c(C)nc2ccc(C)cc2c1-c1ccccc1 | -0.752 | 1.6 | i | 2.3 | 0.9
CCOC(=O)C1CCN(Cc2cnc(NC(=O)OC)s2)CC1 | 1.43 | -0.7 | i | 4.9 | -2.2
COc1ccc(C(=O)NC(=S)NNC(=O)Cc2cccs2)cc1 | 2 | 8.1 | i | 3.8 | -0.7
COc1cccc(OC)c1C(=O)NC(=S)Nc1cc(-c2nc3ccccc3[nH]2)ccc1Cl | 0.497 | 81.3* | i | 6.0 | -0.6
c1ccc(-n2ncc3c2ncn2cnnc32)cc1 | -0.826 | -1.3 | i | 2.0 | -0.2
Cc1nn(-c2ccc(F)cc2)c(C)c1CN1CCN(CCc2ccccc2)C(CCO)C1 (centres undefined) | -0.794 | 79.2* | i | 4.8 | 0.3
Cc1ccc(CSCc2nnc(SCC(=O)N3CCN(c4ccccc4)CC3)n2C)cc1 | -1 | -0.8 | i | 1.3 | /
CCCc1nc2oc3c(NCCN(C)C)ncnc3c2c2c1CCCC2 | -0.459 | 100.6* | i | 5.3 | 8.1
Cc1cc(C)c2[nH]c(=O)c(CN(Cc3cccs3)C(=S)NCC3CCCO3)cc2c1 (centres undefined) | -0.44 | 52.7* | i | 5.8 | -0.2
C=CCNC(=O)c1ccc([N+](=O)[O-])c(Cl)c1 | 0.273 | 0.8 | i | 3.2 | -2.8
Cc1cccc(C)c1OCCNC(=O)C(=O)NCc1ccco1 | -0.21 | -0.5 | i | 10.5 | 59.4*
O=C(CCc1nc(-c2ccccc2F)no1)Nc1ccc(Oc2ccccc2)cc1 | -0.246 | 8.4 | i | 23.9* | -1.7
O=C(CNC(=O)c1ccc(F)cc1)N/N=C/c1ccc(O)c([N+](=O)[O-])c1 | -0.554 | 56.1* | i | 7.0 | 4.2
CCOC(=O)C1CCCN(Cc2ccc3c(c2)OCO3)C1 (centres undefined) | 0.118 | 91.6* | i | 2.8 | 3.3
CCOc1c2ccc(C(=O)NCC34CC5CC(CC(C5)C3)C4)cc2nn1CC | 0.586 | 85.5* | i | 2.9 | -2.0
COc1ccc(NC(=O)NCCc2ccc(Cl)cc2)cc1OC | 2.54 | 7.2 | i | 2.2 | 0.2
C=CCc1ccc(OCCCCN2CC(C)CC(C)C2)c(OC)c1 (centres undefined) | 0.476 | 96.1* | i | 6.1 | 0.6
COc1cccc(C(=O)COC(=O)c2ccc(NC(C)=O)cc2)c1 | 1.36 | 80.6* | i | 6.2 | /
CC1=C(C(=O)Nc2ccccc2)C(c2ccc(C)o2)n2c(s/c(=C\c3ccco3)c2=O)=N1 (centres undefined) | -0.623 | 83.5* | i | 2.9 | -5.5
COC(=O)CSc1ccc(S(=O)(=O)N2CCOCC2)cc1[N+](=O)[O-] | -1.21 | -6.9 | i | 5.1 | -1.2
Cc1ccc(C)c(OCC(=O)Nc2ccc3c(c2)OCO3)c1 | -0.372 | 81.5* | / | 3.9 | -0.2
CN(C)CCCN=Cc1c(O)n(Cc2ccccc2)c(=O)c2ccccc12 | -0.0327 | 92.4* | i | 4.8 | -2.8
